# Results from publication PMC3772774 (Molecular cancer therapeutics, 2013).
# pIC50: −log10 of the molar value.
# Assays:
# c-Myc activation = c-Myc activation sensor luciferase assay in SK-ST stable cells; format: cell-based, human; conditions: for fold by which IC50 for sensor signal inhibition is higher than that of NTZ: SK-ST cells, PD98059 2hrs, U0126 1hr, Atorvastatin 16hrs
# [1] = molecular target: full-length firefly luciferase (SK-FST cells) (Photinus pyralis, UniProt P08659); assay: Full-length firefly luciferase control assay in SK-FST stable cells; format: cell-based; conditions: 16hrs treatment
# full-length firefly luciferase (SK-FST cells), sequence (P08659 whole entry): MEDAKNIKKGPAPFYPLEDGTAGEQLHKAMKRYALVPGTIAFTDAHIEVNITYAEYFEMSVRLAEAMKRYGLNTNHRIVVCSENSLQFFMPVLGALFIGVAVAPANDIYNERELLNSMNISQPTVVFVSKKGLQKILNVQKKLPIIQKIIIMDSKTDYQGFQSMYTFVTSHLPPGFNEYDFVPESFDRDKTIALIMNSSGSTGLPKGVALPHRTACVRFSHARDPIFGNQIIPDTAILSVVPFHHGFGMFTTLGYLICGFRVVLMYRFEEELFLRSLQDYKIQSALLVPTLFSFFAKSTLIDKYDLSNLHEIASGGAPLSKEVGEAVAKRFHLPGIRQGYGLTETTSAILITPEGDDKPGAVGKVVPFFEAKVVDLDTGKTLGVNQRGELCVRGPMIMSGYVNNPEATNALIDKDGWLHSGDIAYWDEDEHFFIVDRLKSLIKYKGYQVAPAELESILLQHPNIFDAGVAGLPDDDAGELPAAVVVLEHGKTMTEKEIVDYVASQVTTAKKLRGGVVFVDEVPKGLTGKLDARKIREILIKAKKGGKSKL
# How it was run: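 SKBR3 cells stably expressing full-length firefly luciferase on a single vector, selected with 3μg/ml puromycin, grown in McCoy's 5a with 10% FBS at 37°C, 5% CO2. Test compound was applied for 16hrs. D-Luciferin (45μg/ml in PBS, pH 7.0) was added to the medium and IVIS images were taken at 2-min intervals until peak. Photon output was normalized to total lysate protein; ≥3 repeats.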
# phospho c-Myc [2] = assay: Western blot of endogenous phospho c-Myc in lymphoma cells; format: cell-based; conditions: read-out: IC50 of inhibition of phospho c-Myc level
# How it was run: (§1)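 SKBR3 (McCoy's 5a), lymphoma (RPMI plus 3.96×10-4% 2-mercaptoethanol) and osteosarcoma 1325 (DMEM) cells, all with 10% FBS, at 37°C, 5% CO2, were exposed to test compound as in the sensor assay. Lysates (50μg protein) were immunoblotted for phospho-c-Myc (Thr58/Ser62) and c-Myc, with β-actin as loading control, then ECL and densitometry. IC50 came from a four-parameter nonlinear fit of fold-change against log concentration; ≥3 repeats.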
# phospho c-Myc [3] = assay: Western blot of endogenous phospho c-Myc in osteosarcoma cells; format: cell-based; conditions: read-out: IC50 of inhibition of phospho c-Myc level
# How it was run: as §1
# c-Myc = c-Myc inhibition in different cancer cell lines; format: cell-based; conditions: read-out: IC50 for c-Myc inhibition, range over different cancer cell lines
# How it was run: as §1
# SKBR3 cells = assay: MTS cell toxicity assay in SKBR3 cells; format: cell-based, human
# SK-ST xenografts = assay: SK-ST breast cancer xenograft model in nude mice; format: in vivo
# SK-FST xenografts = assay: SK-FST breast cancer xenograft model in nude mice; format: in vivo; conditions: 200mg/kg gavage twice a day, about 18 days after implantation
structure (smiles),measurement,setting,value
CC(C)c1c(C(=O)Nc2ccccc2)c(-c2ccccc2)c(-c2ccc(F)cc2)n1CC[C@@H](O)C[C@@H](O)CC(=O)O [Atorvastatin],fold by which IC50 for sensor signal inhibition is higher than that of NTZ,c-Myc activation,about 50 fold
"CC(=O)Oc1ccccc1C(=O)Nc1ncc([N+](=O)[O-])s1 [NTZ, nitazoxanide]",pIC50,"c-Myc activation; Homo sapiens, 16 h, read-out: IC50 for the sensor signal inhibition",~7.00
same,change of FL signal in SK-FST cells (direct effect on luciferase activity),[1],no significant changes
same,pIC50,phospho c-Myc [2],6.36
same,pIC50,phospho c-Myc [3],7.92
same,pIC50,c-Myc,6.30 to 8.00
same,half-maximal lethal dose (LD50),SKBR3 cells,about 1 μM
same,"common side effects (diarrhea, vomiting, skin rash)",SK-ST xenografts; 200mg/kg gavage twice a day for 27 days,didn’t observe the common side effects
same,tumor growth by gross inspection and caliper measurements,"SK-ST xenografts; 200mg/kg gavage twice a day, 27 days after implantation, P=0.00007 vs CMC",drastic inhibition of tumor growth
same,bioluminescent signal from SK-ST xenografts (c-Myc activation),"SK-ST xenografts; 200mg/kg gavage twice a day, vs CMC group",greatly inhibited
same,"caspase-3 staining, average positive cells in each sample","SK-ST xenografts; tumor samples, 200mg/kg gavage twice a day, CMC group 5±2, P<0.03",23±8 positive cells
same,endogenous phospho and c-Myc protein levels in tumor samples,"SK-ST xenografts; western blot, NTZ vs CMC group",greatly reduced
same,bioluminescent signal of SK-FST xenografts,SK-FST xenografts,sustained decrease of the signal
COc1cccc(-c2cc(=O)c3ccccc3o2)c1N [PD98059],fold by which IC50 for sensor signal inhibition is higher than that of NTZ,c-Myc activation,about 2000 fold
N#CC(=C(/N)Sc1ccccc1N)/C(C#N)=C(/N)Sc1ccccc1N [U0126],fold by which IC50 for sensor signal inhibition is higher than that of NTZ,c-Myc activation,~500 fold
